The text below walks through data of ChEMBL document CHEMBL4014343 (J Med Chem, 2017).

Series [1] concerns BT-549. The experiment in a line: Growth inhibition of human BT549 cells incubated for 48 hrs by sulforhodamine B assay. To be noted: BT-549, 48 h. It counts as functional. A general note: In SRB staining, fixed cells bind dye roughly in proportion to their protein.
For series [2], the system named is MCF7. The experiment in a line: Growth inhibition of human MCF7 cells incubated for 48 hrs by sulforhodamine B assay. It counts as functional. To be noted: MCF7, 48 h.
Series [3] has as its target T1, Insulin-like growth factor 1 receptor (Homo sapiens, UniProt P08069). The series is described as follows: Inhibition of IGF1R (unknown origin) by ADP-Glo assay. In a few lines:
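Isolated IGF-1R activity measured by luminescent ADP-Glo readout per manufacturer's protocol; IC50 from concentration-response (mean ± deviation reported).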
In general terms: In ADP-Glo the light output rises with the ADP produced.

Series [4] has as its system MCF7. The experiment in a line: Antiproliferative activity against human MCF7 cells after 3 days by SRB assay. It counts as functional, cell-based.
Series [5] is described as follows: Antiproliferative activity against human LXFL 529L cells after 3 days by SRB assay. It counts as functional, cell-based. The settings on record: Homo sapiens, LXFL 529L, 72 h.
The test system of series [6] is MDA-MB-231. The series is described as follows: Growth inhibition of human MDA-MB-231 cells incubated for 48 hrs by sulforhodamine B assay. It counts as functional. The settings on record: MDA-MB-231, 48 h.
A short description of series [7]: Solubility of the compound in water by spectrophotometric method. It counts as physicochemical. In short, it runs like this:
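Ethanol standard solutions define absorbance maxima; aqueous solubility then quantified spectrophotometrically at that maximum by calibration.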

The test system of series [8] is KM12. The series is described as follows: Growth inhibition of human KM12 cells incubated for 48 hrs by sulforhodamine B assay. It counts as functional. To be noted: KM12, 48 h.
Series [9] concerns the target T2, Cyclin-dependent kinase 2/cyclin E1 (Homo sapiens, UniProt P24941). The experiment in a line: Inhibition of full length human C-terminal His6-tagged CDK2/N-terminal GST-tagged CyclinE expressed in baculovirus infected sf21 cells after 10 mins in presence of [gamma32P]ATP by beta counting method.
Series [10] deals with T3, CDK2/Cyclin A2 (Homo sapiens, UniProt P24941). The series is described as follows: Inhibition of full length human C-terminal His6-tagged CDK2/N-terminal GST-tagged CyclinA expressed in baculovirus infected sf21 cells after 10 mins in presence of [gamma32P]ATP by beta counting method.
The target of series [11] is T3, CDK2/Cyclin A2. The experiment in a line: Inhibition of CDK2/CyclinA (unknown origin).
Series [12] has as its target T1, Insulin-like growth factor 1 receptor. The series is described as follows: Inhibition of IGF1R (unknown origin).
For series [13], the target named is T2, Cyclin-dependent kinase 2/cyclin E1. The series is described as follows: Inhibition of CDK2/CyclinE (unknown origin).
The target in series [14] is T4, Glycogen synthase kinase-3 beta (Homo sapiens, UniProt P49841). The series is described as follows: Inhibition of recombinant GSK3beta (unknown origin) after 10 mins in presence of [gamma32P]ATP by beta counting method. In a few lines:
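Recombinant kinase with 0.4 μCi [γ-32P]ATP per vial, 10 min at 30 °C; spotted on P81 paper, washed in 0.75% phosphoric acid, counted by β-scintillation. IC50 by linear regression versus solvent control; duplicates, ≥3 independent experiments.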

Series [15] deals with Cyclin-dependent kinase 4/cyclin D1 (Homo sapiens, UniProt P11802). The series is described as follows: Inhibition of CDK4/Cyclin D1 (unknown origin).
Series [16] has as its target T1, Insulin-like growth factor 1 receptor. The series is described as follows: Inhibition of IGF1R phosphorylation at Tyr1161 residue in human MCF7 cells at 10 uM after 1 hr by Hoechst 33258 staining based immunohistochemical analysis. It counts as cell-based. In short, it runs like this:
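MCF7 treated 1 h (test agent 1 μM; PI3K inhibitor 10 μM; 0.1% DMSO mock), fixed in 4% PFA 15 min, permeabilised/blocked, anti-p-IGF-1R Y1161 (1:200) overnight at 4 °C, Alexa 594 secondary 1 h, nuclei with Hoechst 33258 (1 μg/mL).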

Series [17] deals with Cyclin-dependent kinase 5/CDK5 activator 1 (Homo sapiens, UniProt Q00535). The series is described as follows: Inhibition of recombinant human N-terminal GST-tagged CDK5 (M1 to P292 residues)/p35NCK (M1 to R307 residues) expressed in baculovirus infected sf9 cells using RB-CTF as substrate by filter binding assay.
For series [18], the target named is T4, Glycogen synthase kinase-3 beta. The experiment in a line: Inhibition of human N-terminal GST/His6-tagged GSK3beta (M1 to T420 residues) expressed in baculovirus infected sf9 cells using RBER-IRStide as substrate by filter binding assay.
The target in series [19] is T5, Aurora kinase A (Homo sapiens) (UniProt O14965).
T5 sequence (whole entry): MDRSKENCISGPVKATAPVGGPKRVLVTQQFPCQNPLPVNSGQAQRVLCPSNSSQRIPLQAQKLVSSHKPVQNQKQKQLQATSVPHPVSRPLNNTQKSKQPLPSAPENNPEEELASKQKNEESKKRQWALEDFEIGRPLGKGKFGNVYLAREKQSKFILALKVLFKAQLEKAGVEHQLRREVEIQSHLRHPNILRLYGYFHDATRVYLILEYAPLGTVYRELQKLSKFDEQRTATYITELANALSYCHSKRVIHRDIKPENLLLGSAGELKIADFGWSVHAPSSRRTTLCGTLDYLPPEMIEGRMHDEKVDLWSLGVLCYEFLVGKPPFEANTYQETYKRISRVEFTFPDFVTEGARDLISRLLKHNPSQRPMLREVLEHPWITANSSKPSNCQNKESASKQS
The series is described as follows: Inhibition of human N-terminal GST/His6-tagged Aurora A (M1 to S403 residues) expressed in baculovirus infected sf9 cells at 1 uM using tetra(LRRLSLG) as substrate by filter binding assay. In short, it runs like this:
(§1)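 Single-point profiling at 1 μM in a 22-kinase panel, performed externally by ProQinase; activity read as residual percent of control.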

In series [20] the target is CDK6/cyclin D3 (Homo sapiens, UniProt Q00534). The series is described as follows: Inhibition of full length human N-terminal His6-tagged CDK6/N-terminal GST-tagged CyclinD3 expressed in sf21 cells after 10 mins in presence of [gamma32P]ATP by beta counting method.
Series [21] deals with Cyclin-dependent kinase 4/cyclin D1 (Homo sapiens) (UniProt P11802+P24385). The experiment in a line: Inhibition of recombinant human N-terminal GST-tagged CDK4 (S4 to E303 residues)/Cyclin D1 (Q4 to I295 residues) expressed in sf9 cells at 1 uM using RB-CTF as substrate by filter binding assay. In short, it runs like this: as §1
The target of series [22] is Fibroblast growth factor receptor 1 (Homo sapiens) (UniProt P11362). The experiment in a line: Inhibition of human N-terminal GST/His6-tagged FGFR1 (G400 to R820 residues) expressed in baculovirus infected sf9 cells at 1 uM using Poly(Glu,Tyr)4:1 as substrate by filter binding assay. In short, it runs like this:
as §1

For series [23], the target named is Aurora kinase B (Homo sapiens) (UniProt Q96GD4). The experiment in a line: Inhibition of human N-terminal GST/His6-tagged Aurora B (A2 to A344 residues) expressed in sf9 cells at 1 uM using tetra(LRRLSLG) as substrate by filter binding assay. In short, it runs like this: as §1
The target in series [24] is Cyclin-dependent kinase 5/CDK5 activator 1 (Homo sapiens) (UniProt Q00535+Q15078). The series is described as follows: Inhibition of recombinant human N-terminal GST-tagged CDK5 (M1 to P292 residues)/p35NCK (M1 to R307 residues) expressed in baculovirus infected sf9 cells at 1 uM using RB-CTF as substrate by filter binding assay. In a few lines:
as §1

The target of series [25] is T6, Aurora kinase C (Homo sapiens) (UniProt Q9UQB9).
T6 sequence (whole entry): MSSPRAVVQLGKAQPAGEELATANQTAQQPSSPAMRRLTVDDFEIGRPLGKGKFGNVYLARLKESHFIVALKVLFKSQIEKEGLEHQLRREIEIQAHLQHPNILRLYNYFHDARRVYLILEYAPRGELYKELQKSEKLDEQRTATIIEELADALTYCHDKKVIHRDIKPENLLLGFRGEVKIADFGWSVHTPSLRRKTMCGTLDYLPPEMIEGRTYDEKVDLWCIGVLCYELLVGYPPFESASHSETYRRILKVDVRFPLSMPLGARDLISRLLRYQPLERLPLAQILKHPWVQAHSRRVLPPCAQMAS
The series is described as follows: Inhibition of human N-terminal GST-tagged Aurora B (M1 to S27 residues) expressed in sf9 cells at 1 uM using CDC25C-derived peptide as substrate by filter binding assay. In a few lines: as §1

Series [26] has as its target T4, Glycogen synthase kinase-3 beta. The series is described as follows: Inhibition of human N-terminal GST/His6-tagged GSK3beta (M1 to T420 residues) expressed in baculovirus infected sf9 cells at 1 uM using RBER-IRStide as substrate by filter binding assay. In short, it runs like this:
as §1

The target of series [27] is Cyclin-dependent kinase 1/cyclin B1 (Homo sapiens, UniProt P06493). The series is described as follows: Inhibition of full length human C-terminal His6-tagged CDK1/N-terminal GST-tagged CyclinB expressed in baculovirus infected sf21 cells after 10 mins in presence of [gamma32P]ATP by beta counting method. It counts as cell-based.
Series [28] addresses Cyclin-dependent kinase 2/cyclin E1 (Homo sapiens) (UniProt P24864+P24941). The series is described as follows: Inhibition of recombinant human N-terminal GST-tagged CDK2 (M1 to L298 residues)/Cyclin E1 (M1 to A395 residues) expressed in sf9 cells at 1 uM using RB-CTF as substrate by filter binding assay. In a few lines: as §1
Series [29] has as its target Serine/threonine-protein kinase Chk2 (Homo sapiens) (UniProt O96017). The series is described as follows: Inhibition of CHK2 (unknown origin) at 1 uM. In a few lines:
as §1

The target in series [30] is CDK2/Cyclin A2 (Homo sapiens) (UniProt P24941+P20248). The series is described as follows: Inhibition of recombinant human N-terminal GST-tagged CDK2 (M1 to L298 residues)/Cyclin A2 (M1 to L432 residues) expressed in baculovirus infected sf9 cells at 1 uM using Histone H1 as substrate by filter binding assay. In short, it runs like this: as §1
Series [31] deals with Cyclin-dependent kinase 1/cyclin B1 (Homo sapiens) (UniProt P06493+P14635). The series is described as follows: Inhibition of recombinant human N-terminal GST/His6-tagged CDK1 (M1 to M297 residues)/Cyclin B1 (M1 to V433 residues) expressed in sf9 cells at 1 uM using RB-CTF as substrate by filter binding assay. In short, it runs like this: as §1

Converted amounts (≈) assume the structure as drawn. The source made the active and inactive calls. No cut-off for these calls is given here.

For the compound `CN1CCN(CCO/N=C2/C(=C3/C(=O)Nc4ccccc43)Nc3ccccc32)CC1.Cl`, the GI50 (as a rule, the concentration at which growth is held to half of that of the control) in [1] was found to be 3.19 µM; in [2] it was 590 nM; in [6], 2140 nM; in series [8], 80 nM. The concentration for half-maximal inhibition (IC50) (commonly the concentration that inhibits the measured activity by half) in series [3] is 169 nM; in series [4] (mcf7) it was 850 nM; in [5] it was 1100 nM. For the same compound, the solubility – broadly, the concentration that dissolves in the medium under given conditions – in series [7] was more than 25000 µg/mL.

For the compound `O=C1Nc2ccccc2/C1=C1/Nc2ccccc2/C1=N\O`, in [3], the IC50 is 5300 nM. The compound further showed a solubility in [7] of 0.12 µg/mL (≈ 0.433 µM).

On to `O=C1Nc2ccccc2/C1=C1/Nc2ccccc2C1=O` [INDIRUBIN], for which the IC50 in series [9] was 7.5 µM; in [10] it was 2200 nM; in [11] it was 7.5 µM; in series [4] (Homo sapiens, MCF7, 72 h), 9910 nM; in [12], more than 1 mM; in series [13], 2200 nM. The values for the IC50 in series [14] and in series [15] were 600 nM and 12 µM, respectively.

As to `O=c1cc(N2CCOCC2)oc2c(-c3ccccc3)cccc12`, in [16], the inhibition entry is “Active”.

`CN1CCN(CCO/N=C2/C(=C3/C(=O)Nc4cc(Br)ccc43)Nc3ccccc32)CC1`: the concentration for half-maximal inhibition (IC50) in series [17] worked out at 500 nM; in [18], 5 nM.

`O=C1Nc2ccccc2/C1=C1/Nc2ccccc2/C1=N\OCC(O)CO` (stereo not given): the IC50 amounted to 0.21 µM in series [9]; 75 nM in [20]; 540 nM in [10]; 100 nM in [4] (Homo sapiens, MCF7, 72 h); 900 nM in series [5]; 1650 nM in series [27]. For the same compound, the IC50 in series [14] was found to be 110 nM. In addition, the inhibition result in series [19], in series [21], in series [22], in series [23], in [24] and in series [25] was “Active” each time. Besides, the inhibition entry in [26], in series [28], in [29], in series [30] and in [31] was “Active” each time. This compound came in with a solubility in [7] of 2 µg/mL (≈ 5.69 µM).
